# Results pooled from the literature.
# Compare with care: the assays were run in different laboratories.
# MMP2: 72 kDa type IV collagenase (MMP2, Homo sapiens, UniProt P08253)
# PRKCE: Protein kinase C epsilon type (PRKCE, Homo sapiens, UniProt Q02156)
# PTGIR: Prostacyclin receptor (PTGIR, Homo sapiens, UniProt P43119)
Structure (SMILES),target,assay,setting,inhibition [%]
CCN(CC)CCCC[C@H](NC(=O)[C@H](CC(C)C)NC(=O)[C@H](C)NC(=O)[C@H](Cc1ccccc1)NC(=O)c1ccc(C(C)(C)C)cc1)C(=O)N[C@@H](CO)C(=O)OC,"Beta-2 adrenergic receptor (ADRB2, Homo sapiens, UniProt P07550)","ligand displacement, radioligand",10 µM,-1
COc1ccc(S(=O)(=O)N(CC(=O)NO)CC(C)C)cc1,MMP2,"enzyme activity, inhibitor",0.1 µM,71
Cn1cc(-c2cc(F)cc(N3CCn4c(cc5c4CCCC5)C3=O)c2CO)cc(Nc2ccc(N3CCN(C4COC4)CC3)cn2)c1=O,"G protein-coupled receptor kinase 6 (GRK6, Homo sapiens, UniProt P43250)","enzyme activity, inhibitor",0.1 µM,4
N=C(N)c1ccc2cc(OC(=O)c3ccc(N=C(N)N)cc3)ccc2c1,"Ubiquitin carboxyl-terminal hydrolase isozyme L1 (UCHL1, Homo sapiens, UniProt P09936)","enzyme activity, inhibitor",10 µM,0
CN1CCN(c2nc(N)c3ccccc3n2)CC1,"Neuronal acetylcholine receptor subunit alpha-7 (CHRNA7, Homo sapiens, UniProt P36544)","ligand displacement, radioligand",0.1 µM,31.9
C#Cc1n[nH]c2c(-c3cn(C(C)c4ccccn4)c(=O)[nH]c3=O)cc(F)cc12 (stereo not shown),PRKCE,"enzyme activity, inhibitor",1 µM,3.8
CN(C)C(=O)COC(=O)Cc1ccc(OC(=O)c2ccc(NC(=N)N)cc2)cc1,MMP2,"enzyme activity, inhibitor",10 µM,83
C#Cc1n[nH]c2c(-c3cn([C@@H](C)c4ccccc4)c(=O)[nH]c3=O)cc(F)cc12,PRKCE,"enzyme activity, inhibitor",0.1 µM,7.2
c1ccc(C(NCCNC(c2ccccc2)c2ccccc2)c2ccccc2)cc1,"Coagulation factor X (F10, Homo sapiens, UniProt P00742)","enzyme activity, inhibitor",10 µM,-9
CC(C)C[C@H](NC(=O)[C@H](Cc1ccccc1)NC(=O)c1cnccn1)B(O)O,"Lysosomal protective protein (CTSA, Homo sapiens, UniProt P10619)","cell-free assay, inhibitor",33 µM,32.4
O=C(Nc1cccnn1)N1CCN([C@@H]2CCOc3cc(C(F)(F)F)ccc32)CC1,PTGIR,cell-free assay,20 µM,-15
Cn1cc(-c2cccc(N3CCc4c(sc5c4CC(C)(C)C5)C3=O)c2CO)cc(Nc2ccncn2)c1=O,"G protein-coupled receptor kinase 5 (GRK5, Homo sapiens, UniProt P34947)","enzyme activity, inhibitor",1 µM,-5
CCOC(=O)c1ccc(OC(=O)CCCCCNC(=N)N)cc1,MMP2,"enzyme activity, inhibitor",10 µM,26
COc1cc(Nc2ncc(F)c(Nc3ccc4c(n3)NC(=O)C(C)(C)O4)n2)cc(OC)c1OC,"Epithelial discoidin domain-containing receptor 1 (DDR1, Homo sapiens, UniProt Q08345)","binding, competition with immobilised ligand",10 µM,100
Nc1c(S(=O)(=O)O)cc(Nc2ccc(Nc3nc(Cl)nc(Nc4cccc(S(=O)(=O)O)c4)n3)c(S(=O)(=O)O)c2)c2c1C(=O)c1ccccc1C2=O,"Histone-lysine N-methyltransferase SETD7 (SETD7, Homo sapiens, UniProt Q8WTS6)",cell-free assay,10 µM,93
Cc1ncc(C)n2nc(/C=C/c3nc(N4CCCC4)cc(N4CCOCC4)n3)nc12,PTGIR,cell-free assay,10 µM,22
